Reference: ChEMBL document CHEMBL2331355, “Synthesis, structure activity relationship and mode of action of 3-substitutedphenyl-1-(2,2,8,8-tetramethyl-3,4,9,10-tetrahydro-2H,8H-pyrano[2,3-f]chromen-6-yl)-propenones as novel anticancer agents in human leukaemia HL-60 cells” (Eur J Med Chem, 2013)
Calls of active or inactive are those of the source. The rule behind the calls is not given here.

Experiments:
HL-60 [1] = test: Cell cycle arrest in human HL60 cells assessed as accumulation of G0/G1 phase cells at 5 uM after 24 hrs by PI staining-based flow cytometric analysis (reference value: 48%); type: functional
HL-60 [2] = test: Cell cycle arrest in human HL60 cells assessed as S phase cells at 5 uM after 24 hrs by PI staining-based flow cytometric analysis (reference value: 49%); type: functional
HL-60 [3] = test: Cell cycle arrest in human HL60 cells assessed as S phase cells at 15 uM after 24 hrs by PI staining-based flow cytometric analysis (reference value: 49%); type: functional
HL-60 [4] = test: Cell cycle arrest in human HL60 cells assessed as S phase cells at 10 uM after 24 hrs by PI staining-based flow cytometric analysis (reference value: 49%); type: functional
HL-60 [5] = test: Cell cycle arrest in human HL60 cells assessed as G2/M phase cells at 20 uM after 24 hrs by PI staining-based flow cytometric analysis (reference value: 3%); type: functional
HL-60 [6] = test: Induction of apoptosis in human HL60 cells assessed as DNA fragmentation at 20 uM after 24 hrs by SDS-PAGE analysis; type: functional, cell-based; conditions: in the assay text read “agarose gel electrophoresis” for “SDS-PAGE analysis”
Method in brief: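 HL-60 cells (2 × 10⁶/3 ml/well) treated at 20 µM for 24 h. Lysed, then digested with RNase (400 µg/ml, 37 °C, 90 min) and proteinase K (200 µg/ml, 50 °C, 1 h). DNA extracted with phenol/chloroform/isoamyl alcohol and alcohol-precipitated. Run on 1.8% agarose gel at 70 V for 1 h, stained with ethidium bromide, and scored for laddering.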

HL-60 [7] = test: Induction of mitochondrial membrane potential loss in human HL60 cells at 15 uM after 24 hrs by rhodamine-123 staining method (reference value: 7%); type: functional
Method in brief: (§1)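 HL-60 cells (1 × 10⁶/2 ml/well) treated 24 h at 15 or 20 µM, then incubated with rhodamine-123 (200 nM) for 40 min. Loss of dye uptake measured by flow cytometry. Camptothecin (4 µM, 6 h) as positive control. Representative of three experiments.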

HL-60 [8] = test: Cell cycle arrest in human HL60 cells assessed as accumulation of G0/G1 phase cells after 24 hrs by PI staining-based flow cytometric analysis; type: functional
HL-60 [9] = test: Cell cycle arrest in human HL60 cells assessed as S phase cells at 20 uM after 24 hrs by PI staining-based flow cytometric analysis (reference value: 49%); type: functional
HL-60 [10] = test: Growth inhibition of human HL60 cells at 50 uM after 48 hrs by MTT assay; type: functional; conditions: HL-60, 48 h, read-out: GI
Method in brief: (§2)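 Single-concentration MTT screen at 50 µM over 48 h in 96-well plates. Compounds giving >50% inhibition were rescreened at 30 µM. OD read at 570 nm, reference 620 nm. Result expressed as % growth inhibition versus untreated control. Mitomycin C, adriamycin or 5-fluorouracil used as positive controls. Mean ± SD of three independent experiments.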

HL-60 [11] = test: Induction of apoptosis in human HL60 cells at 20 uM after 24 hrs by PI-staining based flow cytometric analysis (reference value: 0.7 %); type: functional
HL-60 [12] = test: Cell cycle arrest in human HL60 cells assessed as G2/M phase cells at 5 uM after 24 hrs by PI staining-based flow cytometric analysis (reference value: 3%); type: functional
Caco-2 [13] = test: Growth inhibition of human Caco2 cells at 50 uM after 48 hrs by MTT assay; type: functional; conditions: Caco-2, 48 h, read-out: GI; method in brief: as §2
Caco-2 [14] = test: Growth inhibition of human Caco2 cells at 30 uM after 48 hrs by MTT assay; type: functional, cell-based; method in brief: as §2
HL-60 [15] = test: Cytotoxicity against human HL60 cells after 24 hrs by MTT assay; type: functional, cell-based; conditions: HL-60, 24 h
Method in brief: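 HL-60 cells exposed 24 h to a range of concentrations, then MTT reduction measured. Untreated control OD taken as 100% viability; IC50 derived from the curve. Mean ± SD, n = 8 wells, three independent experiments.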

ASPC1 [16] = test: Growth inhibition of human AsPC1 cells at 50 uM after 48 hrs by MTT assay; type: functional; conditions: ASPC1, 48 h, read-out: GI; method in brief: as §2
HL-60 [17] = test: Induction of apoptosis in human HL60 cells assessed as apoptotic bodies at 20 uM after 24 hrs by Hoechst 33258 staining; type: functional, cell-based
Method in brief: (§3)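 HL-60 cells (1 × 10⁶/2 ml) treated 24 h at 15 and 20 µM, pelleted at 300 g and washed. Stained with Hoechst 33258, then examined under an inverted fluorescence microscope (10×, UV excitation) for nuclear condensation, blebbing and apoptotic bodies.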

MDA-MB-435 [18] = test: Growth inhibition of human MDA-MB-435 cells at 30 uM after 48 hrs by MTT assay; type: functional, cell-based; method in brief: as §2
PC-3 [19] = test: Cytotoxicity against human PC3 cells after 48 hrs by MTT assay; type: functional, cell-based; conditions: PC-3, 48 h
Method in brief: (§4)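 MTT assay in 96-well plates, 48 h exposure across 1–100 µM. OD read at 570 nm against a 620 nm reference. Untreated control OD taken as 100% viability. IC50 derived from the concentration–response curves. Mean ± SD, n = 8 wells, from three independent experiments.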

HL-60 [20] = test: Induction of mitochondrial membrane potential loss in human HL60 cells at 20 uM after 24 hrs by rhodamine-123 staining method (reference value: 7%); type: functional; method in brief: as §1
Caco-2 [21] = test: Cytotoxicity against human Caco2 cells after 48 hrs by MTT assay; type: functional, cell-based; conditions: Caco-2, 48 h; method in brief: as §4
MIA PaCa-2 [22] = test: Growth inhibition of human MIAPaCa2 cells at 30 uM after 48 hrs by MTT assay; type: functional, cell-based; method in brief: as §2
MIA PaCa-2 [23] = test: Cytotoxicity against human MIAPaCa2 cells after 48 hrs by MTT assay; type: functional, cell-based; conditions: MIA PaCa-2, 48 h; method in brief: as §4
HL-60 [24] = test: Induction of apoptosis in human HL60 cells assessed as accumulation of sub-G0/G1 phase cells after 24 hrs by PI-staining based flow cytometric analysis; type: functional, cell-based
HL-60 [25] = test: Induction of apoptosis in human HL60 cells at 5 uM after 24 hrs by PI-staining based flow cytometric analysis (reference value: 0.7 %); type: functional
HL-60 [26] = test: Growth inhibition of human HL60 cells at 30 uM after 48 hrs by MTT assay; type: functional, cell-based; method in brief: as §2
HL-60 [27] = test: Induction of apoptosis in human HL60 cells at 10 uM after 24 hrs by PI-staining based flow cytometric analysis (reference value: 0.7 %); type: functional
PC-3 [28] = test: Growth inhibition of human PC3 cells at 50 uM after 48 hrs by MTT assay; type: functional; conditions: PC-3, 48 h, read-out: GI; method in brief: as §2
MDA-MB-435 [29] = test: Growth inhibition of human MDA-MB-435 cells at 50 uM after 48 hrs by MTT assay; type: functional; conditions: MDA-MB-435, 48 h, read-out: GI; method in brief: as §2
HL-60 [30] = test: Induction of apoptosis in human HL60 cells assessed as nuclear condensation after 24 hrs by Hoechst 33258 staining; type: functional, cell-based; method in brief: as §3
HL-60 [31] = test: Cell cycle arrest in human HL60 cells assessed as decrease in S phase cells after 24 hrs by PI staining-based flow cytometric analysis; type: functional
HL-60 [32] = test: Cell cycle arrest in human HL60 cells assessed as accumulation of G0/G1 phase cells at 10 uM after 24 hrs by PI staining-based flow cytometric analysis (reference value: 48%); type: functional
HL-60 [33] = test: Cell cycle arrest in human HL60 cells assessed as decrease in G2/M phase cells after 24 hrs by PI staining-based flow cytometric analysis; type: functional
HL-60 [34] = test: Cell cycle arrest in human HL60 cells assessed as G2/M phase cells at 15 uM after 24 hrs by PI staining-based flow cytometric analysis (reference value: 3%); type: functional
MCF7 [35] = test: Growth inhibition of human MCF7 cells at 50 uM after 48 hrs by MTT assay; type: functional; conditions: MCF7, 48 h, read-out: GI; method in brief: as §2
PC-3 [36] = test: Growth inhibition of human PC3 cells at 30 uM after 48 hrs by MTT assay; type: functional, cell-based; method in brief: as §2
HL-60 [37] = test: Cell cycle arrest in human HL60 cells assessed as G2/M phase cells at 10 uM after 24 hrs by PI staining-based flow cytometric analysis (reference value: 3%); type: functional
ASPC1 [38] = test: Growth inhibition of human AsPC1 cells at 30 uM after 48 hrs by MTT assay; type: functional, cell-based; method in brief: as §2
HL-60 [39] = test: Induction of apoptosis in human HL60 cells assessed as nuclear blebbing after 24 hrs by Hoechst 33258 staining; type: functional, cell-based; method in brief: as §3
HL-60 [40] = test: Cell cycle arrest in human HL60 cells assessed as accumulation of G0/G1 phase cells at 20 uM after 24 hrs by PI staining-based flow cytometric analysis (reference value: 48%); type: functional
MIA PaCa-2 [41] = test: Growth inhibition of human MIAPaCa2 cells at 50 uM after 48 hrs by MTT assay; type: functional; conditions: MIA PaCa-2, 48 h, read-out: GI; method in brief: as §2
HL-60 [42] = test: Cell cycle arrest in human HL60 cells assessed as accumulation of G0/G1 phase cells at 15 uM after 24 hrs by PI staining-based flow cytometric analysis (reference value: 48%); type: functional
MCF7 [43] = test: Growth inhibition of human MCF7 cells at 30 uM after 48 hrs by MTT assay; type: functional, cell-based; method in brief: as §2
HL-60 [44] = test: Induction of apoptosis in human HL60 cells at 15 uM after 24 hrs by PI-staining based flow cytometric analysis (reference value: 0.7 %); type: functional
HL-60 [45] = test: Induction of apoptosis in human HL60 cells at 4 uM after 6 hrs by PI-staining based flow cytometric analysis (reference value: 0.7 %); type: functional
HL-60 [46] = test: Cell cycle arrest in human HL60 cells assessed as G2/M phase cells at 4 uM after 6 hrs by PI staining-based flow cytometric analysis (reference value: 3%); type: functional
HL-60 [47] = test: Cell cycle arrest in human HL60 cells assessed as accumulation of G0/G1 phase cells at 4 uM after 6 hrs by PI staining-based flow cytometric analysis (reference value: 48%); type: functional
HL-60 [48] = test: Induction of mitochondrial membrane potential loss in human HL60 cells at 4 uM after 6 hrs by rhodamine-123 staining method (reference value: 7%); type: functional
HL-60 [49] = test: Cell cycle arrest in human HL60 cells assessed as S phase cells at 4 uM after 6 hrs by PI staining-based flow cytometric analysis (reference value: 49%); type: functional
PC-3 [50] = test: Growth inhibition of human PC3 cells at 10 uM after 48 hrs by MTT assay; type: functional; conditions: PC-3, 48 h, read-out: GI
Method in brief: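 MTT assay. Suspension or adherent cells were exposed to compound for 48 h. OD was read at 570 nm (reference 620 nm), with untreated control OD set as 100% viability. Results are percent growth inhibition, mean ± SD of three independent experiments.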

CC1(C)CCc2cc(C(=O)/C=C/c3ccc(C#N)cc3)c3c(c2O1)CCC(C)(C)O3
Activity (HL-60 [1]): 48% | Activity (HL-60 [2]): 46% | Activity (HL-60 [3]): 23% | Activity (HL-60 [4]): 39% | Activity (HL-60 [5]): 3% | Activity (HL-60 [6]): Active | Activity (HL-60 [7]): 49% | Activity (HL-60 [8]): Dose-dependent effect | Activity (HL-60 [9]): 9% | inhibition of growth at 50 µM (HL-60 [10]): 93% | Activity (HL-60 [11]): 71% | Activity (HL-60 [12]): 6% | inhibition of growth at 50 µM (Caco-2 [13]): 93% | growth inhibition (GI) (Caco-2 [14]): Active | IC50 (HL-60 [15]): 16 µM | inhibition of growth at 50 µM (ASPC1 [16]): 48% | Activity (HL-60 [17]): Active | growth inhibition (GI) (MDA-MB-435 [18]): Active | IC50 (PC-3 [19]): 7 µM | Activity (HL-60 [20]): 61% | IC50 (Caco-2 [21]): 12 µM | growth inhibition (GI) (MIA PaCa-2 [22]): Active | IC50 (MIA PaCa-2 [23]): 12 µM | Activity (HL-60 [24]): Dose-dependent effect | Activity (HL-60 [25]): 1% | growth inhibition (GI) (HL-60 [26]): Active | Activity (HL-60 [27]): 11% | inhibition of growth at 50 µM (PC-3 [28]): 76% | inhibition of growth at 50 µM (MDA-MB-435 [29]): 88% | Activity (HL-60 [30]): Dose-dependent effect | Activity (HL-60 [31]): Dose-dependent effect | Activity (HL-60 [32]): 56% | Activity (HL-60 [33]): Dose-dependent effect | Activity (HL-60 [34]): 4% | inhibition of growth at 50 µM (MCF7 [35]): 78% | growth inhibition (GI) (PC-3 [36]): Active | Activity (HL-60 [37]): 5% | growth inhibition (GI) (ASPC1 [38]): Active | Activity (HL-60 [39]): Dose-dependent effect | Activity (HL-60 [40]): 88% | inhibition of growth at 50 µM (MIA PaCa-2 [41]): 76% | Activity (HL-60 [42]): 73% | growth inhibition (GI) (MCF7 [43]): Active | Activity (HL-60 [44]): 31%

CC[C@@]1(O)C(=O)OCc2c1cc1n(c2=O)Cc2cc3ccccc3nc2-1 [CAMPTOTHECIN]
Activity (HL-60 [45]): 69% | Activity (HL-60 [46]): 6% | Activity (HL-60 [47]): 88% | Activity (HL-60 [48]): 51% | Activity (HL-60 [49]): 6%

CO[C@@]12[C@H](COC(N)=O)C3=C(C(=O)C(C)=C(N)C3=O)N1C[C@@H]1N[C@@H]12 [MITOMYCIN]
inhibition of growth at 10 µM (PC-3 [50]): 68%
